Experimental data from different studies.
Protocols differ between the studies behind these lines.
Cell line: Calu-3
Effect on: cell growth or viability

| SMILES | technique | time | CC50 [µM] |
| --- | --- | --- | --- |
| CN(C)C(=O)COC(=O)Cc1ccc(OC(=O)c2ccc(NC(=N)N)cc2)cc1 | ATP luminescence |  | > 200 |
| CCOC(=O)c1c(NCc2ccc(SC)cc2)c2cccc(C)c2[nH]c1=O | MTS | 48 h | > 100 |
| CN1C(=O)c2ccccc2[S+]([O-])c2cc([N+](=O)[O-])ccc2S1(=O)=O (centres unmarked) | MTT | 72 h | > 100 |
| CC(C)[C@H](NC(=O)c1ccccc1NC(=O)c1ccccc1)C(=O)N[C@H](CO)C(C)C | MTT | 48 h | > 250 |
| COc1cc(Nc2ccnc3ccc(Br)cc23)cc(OC)c1OC | resazurin |  | > 60 |
| CCC(CC)COC(=O)[C@H](C)N[P@](=O)(OC[C@H]1O[C@@](C#N)(c2ccc3c(N)ncnn23)[C@H](O)[C@@H]1O)Oc1ccccc1 | MTT | 48 h | ≥ 250 |
| COc1cc2ncnc(Nc3ccc(F)c(Cl)c3)c2cc1OCCCN1CCOCC1 | resazurin |  | > 60 |
| O=C(NCc1ccc(F)cc1)c1cccc(Nc2ccc(-c3ccccc3)nn2)c1 | MTS | 48 h | > 100 |
| O=C(Nc1ccc2c(c1)OCO2)c1nnc(C(=O)N2CCCC(C(=O)NCc3ccccc3)C2)s1 (centres unmarked) | MTT | 48 h | 151 |
| CCS(=O)(=O)N1CC(CC#N)(n2cc(-c3ncnc4[nH]ccc34)cn2)C1 | resazurin |  | > 60 |
| O=C1Nc2cc(C(F)(F)F)ccc2Oc2ccsc21 | MTT | 72 h | > 100 |
